# Most compounds without a hit are left out; they make up all but 1.7% or so of the library.
# IDE inh = inhibitors of human insulin-degrading enzyme in cells | P14735 | HEK cells, FAbetaB cleavage, fluorescence polarization | inhibition, % at 5.59 µM | 0.41% of 320,000 active | AID 434962;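 active means percent inhibition above the average of all tested compounds plus 3 SD, set per screening campaign, cut at about 16% in these data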;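 further: IDE supplied by intact live HEK cells; FP after avidin binding of uncleaved biotin substrate so inhibition keeps polarization high; 0% = DMSO wells and 100% = 60 µM reference IDE inhibitor Ii1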
# CSN deneddyl inh = CSN deneddylation inhibition; Q92905; Purified CSN, SCF-Nedd8-OG deneddylation, fluorescence polarization; inhibition, % at 12.5 µM; 0.38% of 360,000 active; AID 651999;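 active means pattern-corrected inhibition above about 35%, with an unprinted fluorescence ratio check between 0.5 and 1.5, limit read from the data, passing the limit was not always enough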;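 further: 0% = enzyme with substrate and 100% = substrate without enzyme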
#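 Test system: Human Csn5 produced in HEK293T cells | Compound: 12.5 µM single point | Times: 90 min, room temperature | Signal: Fluorescence polarization readout | Read-out basis: % inhibition of substrate cleavage by Csn5 | Controls: no-enzyme wells high, enzyme-with-substrate wells low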
# Rpn11 inh = Rpn11 (human) deubiquitinase inhibition; human 26S proteasome, Ub4-pepOG fluorescence polarization; 20S core pre-blocked with epoxomicin; calls only at 20 µM; 0.59% of 360,000 active; AID 588493;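 active means inhibition at 20 µM, scaled to each plate's controls, above about 33%, limit read from the data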
# HNF4A DNA FP = change in binding of human HNF4 alpha to DNA | P41235 | HNF4a-FITC DNA binding, fluorescence polarization, 1 h | activity change, % at 10 µM | 0.3% of 360,000 active | AID 1224865; in the data active means activity change above about 30%, passing the limit was not always enough
# Target sequence (P41235 whole entry, looked up): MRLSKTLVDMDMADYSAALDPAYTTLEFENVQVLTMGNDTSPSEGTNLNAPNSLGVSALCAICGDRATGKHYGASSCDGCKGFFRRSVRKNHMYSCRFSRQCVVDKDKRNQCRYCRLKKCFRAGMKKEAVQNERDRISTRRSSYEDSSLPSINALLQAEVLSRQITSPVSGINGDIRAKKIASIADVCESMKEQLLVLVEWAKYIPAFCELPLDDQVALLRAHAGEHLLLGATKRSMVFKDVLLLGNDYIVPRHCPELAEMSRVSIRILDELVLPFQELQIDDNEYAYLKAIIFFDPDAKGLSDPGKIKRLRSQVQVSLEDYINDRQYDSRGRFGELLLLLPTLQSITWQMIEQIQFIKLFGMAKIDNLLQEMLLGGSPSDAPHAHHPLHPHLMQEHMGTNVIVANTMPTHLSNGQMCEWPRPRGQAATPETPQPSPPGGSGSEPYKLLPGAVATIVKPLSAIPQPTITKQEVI
# IDE cell activ = boosts human insulin-degrading enzyme activity in HEK cells | FAbeta-B cleavage, fluorescence polarization; 0% vehicle, 100% cell-free pure enzyme wells | activation, % at 5.96 µM | 0.073% of 340,000 active | AID 493087;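 active means activation above the mean of all tested compounds plus 3 SD, set per screening campaign, cut at about 17% in these data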
# TPT1 inhibitor = inhibitors of Candida albicans tRNA 2'-phosphotransferase TPT1; recombinant caTPT1, FP RNA substrate dephosphorylation; inhibition, % at 5 µM; 0.81% of 300,000 active;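 active means inhibition above the mean of all tested compounds plus 3 SD, set per screening campaign, cut at about 24% in these data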;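 further: plate controls were DMSO alone for no effect and ferristatin control at 100 nM for full effect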
# Rpn11 inh conf = Rpn11 inhibition confirmation, single concentration; shares compounds with Rpn11 inh; purified human 26S proteasome, Ub4-pepOG fluorescence polarization; proteasome pretreated with epoxomicin; inhibition, % at 20 µM; 29% of 1,900 active
# MMP-2 counter = blocks human MMP-2, flagging nonselective RPN11 hits | inhibition, % at 20 µM | shares compounds with Rpn11 inh | 4% of 1,900 active | recombinant MMP-2, FRET peptide cleavage fluorescence;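 further: human MMP-2 activated beforehand with APMA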
# Thrombin inh = thrombin (bovine) inhibition counter-screen | shares compounds with Rpn11 inh | bovine thrombin cleavage of Ub4-pepOG, fluorescence polarization | inhibition, % at 20 µM | 13% of 1,900 active;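 active means mean inhibition at least 40% at 20 µM, or signal 3 deviations below plate average, so some actives read negative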;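 further: plate controls were thrombin with DMSO for no effect and buffer wells lacking thrombin for full effect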
# Numbers without * were called inactive; i = inactive; nt = not tested or not shown; + = active, no number. Unless noted, no stated cut-off is given here; in the data, active means inhibition above about 40%; inactive means the rest.
SMILES,IDE inh,CSN deneddyl inh,Rpn11 inh,HNF4A DNA FP,IDE cell activ,TPT1 inhibitor,Rpn11 inh conf,MMP-2 counter,Thrombin inh
O=C(O)CC12CC3CC(C1)CC(n1ncc(NCc4ccc5c(c4)OCO5)c(Cl)c1=O)(C3)C2,7,nt,nt,nt,nt,-11,nt,nt,nt
NC1=NC(=O)/C(=C/c2cn(CCC(=O)O)nc2-c2ccc(Cl)cc2)S1,6,5,+,4,1,16,46*,-3,32
Cc1nc(SCc2nc3ccc(Br)cc3[nH]2)c2oc3ccccc3c2n1,-2,12,+,0,0,nt,44*,-19,16
COc1ccc(N2CCN(C(=O)c3ccc(COc4ccc5c(C)cc(=O)oc5c4)cc3)CC2)cc1,1,-1,i,-4,-2,-1,nt,nt,nt
N#Cc1cc(C(=O)c2cc(Br)ccc2O)cn(Cc2ccccc2)c1=O,10,7,+,18,-4,16,13,0,18
Nc1ccc2c3c(cccc13)C(=O)N(c1ccccc1)C2=O,nt,-101,i,-111,-14,nt,nt,nt,nt
CCOc1ccc(CCN2C(=S)N([C@@H](CC(C)C)CN3CCC[C@@H]3CN3C(=S)NC[C@@H]3CC(C)C)C[C@@H]2CC(C)C)cc1,nt,1,i,-3,nt,nt,nt,nt,nt
CC(=O)Oc1ccc(-c2ccc(C(=O)NCCc3ccc(S(N)(=O)=O)cc3)cc2)cc1,3,-1,+,2,2,-2,11,-16,9
CC(C)CNC(=O)c1cc([N+](=O)[O-])ccc1N1CCCCC1,6,0,i,0,-3,1,nt,nt,nt
N#CC1=C(N)Oc2cc(O)c(Cl)cc2C1c1cccnc1 (configuration not stated),nt,0,+,9,-46,nt,-13,-28,-12
COc1ccc(NC(=O)c2cc(OC)c(OC)cc2OC)c(S(=O)(=O)N2CCOCC2)c1,-6,-1,+,-21,9,-1,-2,6,-3
CCC1CCCCN1CCCn1c(=S)[nH]c2ccccc2c1=O (configuration not stated),0,0,+,9,2,-2,-2,-6,-9
COc1cc2c(C)nc3c(c(C)nn3-c3ccccc3)c2cc1OC,8,1,i,-3,2,-2,nt,nt,nt
CC(=O)c1sc2nc(CSc3nncn3C)[nH]c(=O)c2c1C,2,-1,+,1,0,6,4,-74,8
CCOc1nc2cnccc2n(CC(=O)Nc2ccccc2C(=O)OC)c1=O,-3,1,+,18,6,0,3,-5,2
COc1ccc2cc(S(=O)(=O)N3CCOCC3)ccc2c1,-4,1,i,-1,-4,-1,nt,nt,nt
COC(=O)CCC(=O)N1CCCC(N2CCN(c3ccc(OC)cc3)CC2)C1 (configuration not stated),6,-1,+,8,4,2,0,-55,-1
CCn1c(SCC(=O)Nc2cc(C)on2)nc2c(c1=O)SC(C)C2 (configuration not stated),4,6,i,1,0,4,nt,nt,nt
COc1nc(Nc2nc3ccccc3c(=O)[nH]2)nc2ccc(C)cc12,3,8,+,275*,10,-3,16,-6,5
Cc1cc(C(C#N)c2ccc(Cl)cc2)c(Cl)cc1NC(=O)c1cc(I)cc(I)c1O (configuration not stated),-3,12,+,-9,7,-2,-2,-5,-6
C/C(N)=C(/C#N)C(=O)COC(=O)CC1CCCC1,5,6,i,2,1,-6,nt,nt,nt
COc1cccc(CN2c3ccc(Br)cc3C(=O)CS2(=O)=O)c1,6,2,+,2,0,nt,-5,-25,-10
CCOC(=O)c1[nH]c(CSc2nnnn2-c2ccccc2C)c(C(=O)OCC)c1C,2,3,+,15,8,2,30,12,5
CCOC(=O)CSc1ncc(-c2ccccc2)nn1,0,1,i,-1,3,1,nt,nt,nt
COC(=O)c1cc(NC(=O)c2ccccc2F)cc(C(=O)OC)c1,8,2,i,7,-1,1,nt,nt,nt
SMILES,IDE inh,CSN deneddyl inh,Rpn11 inh,HNF4A DNA FP,IDE cell activ,TPT1 inhibitor,Rpn11 inh conf,MMP-2 counter,Thrombin inh
Cc1ccc(C)c(SCC(=O)OC/C(O)=C(\C#N)c2nc3ccccc3[nH]2)c1,nt,11,i,12,4,nt,nt,nt,nt
Brc1ccc(-c2nnc3ccc(N4CCN(c5ccccc5)CC4)nn23)cc1,1,6,+,1,-2,0,-5,-28,-16
CCC(C)(C)NC(=O)Cc1ccc(OC)c(OC)c1,-2,2,+,0,5,2,6,-15,-8
O=C(CN1C(=O)/C(=C/c2ccc(F)cc2)SC1=S)N1CCN(CCc2ccccn2)CC1,14,12,+,3,-11,20,32,23,37
CC(SCc1ccc(C(=O)O)o1)c1ccc(C(=O)O)o1 (configuration not stated),-1,0,+,2,5,-1,-8,-30,-8
Cc1ccccc1Sc1ccc(N)cn1,0,-78,+,72*,nt,13,9,-33,-2
CN(C)C(=O)CSc1cccc2cccnc12,10,1,+,-4,3,0,24,-16,-2
COCC1CCN(Cc2cn(C)nc2-c2cccc(Cl)c2)C1 (configuration not stated),0,-1,i,-2,2,-3,nt,nt,nt
Cn1c(N)c(C(=O)COC(=O)c2cc(-c3ccccc3)nc3ccccc23)c(=O)n(Cc2ccccc2)c1=O,1,-1,+,20,-3,6,33,2,20
O=C(Nc1ccc(C(F)(F)F)cc1)c1csc(-c2ccncc2)n1,-2,-2,i,0,-2,1,nt,nt,nt
Cn1c(=O)c2cc(NC(=O)Nc3cccnc3)ccc2n1Cc1ccc(Cl)cc1,nt,10,+,16,nt,nt,14,-17,4
COc1ccc2oc(=O)c(C(=O)Nc3ccccc3O)cc2c1,0,2,i,4,9,2,nt,nt,nt
O=C(NNC(=O)c1ncc(Cl)c(Cl)c1Cl)c1ccc(F)cc1,-5,0,i,-1,1,0,nt,nt,nt
COCCn1c(=NC(=O)c2cc(-c3cccs3)nc3ccccc23)sc2cc(S(N)(=O)=O)ccc21,4,0,+,7,7,15,20,32,10

# Screening results (PubChem)
